The nature of data set [1]: Plasma protein binding in mouse at 5 uM after 4 hrs by rapid equilibrium dialysis. The data set is classed as ADME, cell-free. As to conditions: read-out: PPB (converted).
The nature of data set [2]: Plasma protein binding in rat at 5 uM after 4 hrs by rapid equilibrium dialysis. It counts as ADME, cell-free. As to conditions: read-out: PPB (converted).
A short description of data set [3]: Half life in mouse at 1 mg/kg, iv. The data set is classed as ADME, organism-based. Also noted: dose 1 mg/kg, route intravenous. As to conditions: in vivo. The essentials:
(§1)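 Mouse PK used iv dosing at 1 mg/kg as a 60% PEG solution and po dosing at 5 mg/kg as a suspension in MCT. Clearance, unbound clearance, Vss, t1/2 and oral bioavailability were derived from these doses.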

Data set [4] in a line: Oral bioavailability in mouse at 5 mg/kg. The data set is classed as ADME, organism-based. As to conditions: in vivo. The method, boiled down: as §1
Data set [5] in a line: Volume of distribution at steady state in mouse at 1 mg/kg, iv. It counts as ADME, organism-based. Details: dose 1 mg/kg, route intravenous. To be noted: in vivo, read-out: Vdss. The method, boiled down:
as §1

Data set [6] can be described thus: Clearance in mouse at 1 mg/kg, iv. The data set is classed as ADME, organism-based. As to conditions: in vivo. Details: dose 1 mg/kg, route intravenous. The method, boiled down:
as §1

The test system of data set [7] is Mus musculus. In words: Unbound clearance in mouse at 1 mg/kg, iv. Details: dose 1 mg/kg, route intravenous. To be noted: in vivo. It counts as ADME, organism-based. The essentials:
as §1

Data set [8] can be described thus: Clearance in mouse liver microsomes. The data set is classed as ADME, Microsome.
The nature of data set [9]: Clearance in rat liver microsomes. The data set is classed as ADME, Microsome.
A short description of data set [10]: Clearance in human liver microsomes. It counts as ADME, Microsome.
Data set [11] can be described thus: Kinetic solubility of the compound. The data set is classed as physicochemical. As to conditions: for solubility kinetic: read-out: Kinetic_solubility.
Data set [12] is described as follows: Cytotoxicity against human MCF7 neo/Her2 cells after 3 days by CellTiter-Glo assay. To be noted: MCF7, 72 h.
The subject of data set [13] is PC-3. The data set can be described thus: Cytotoxicity against human PC3 cells after 4 days by CellTiter-Glo assay. To be noted: PC-3, 96 h.
Data set [14] can be described thus: Inhibition of mTORC2 in human NCI-PC3 cells assessed as inhibition of AKT phosphorylation.
A short description of data set [15]: Plasma protein binding in human at 5 uM after 4 hrs by rapid equilibrium dialysis. The data set is classed as ADME, cell-free. As to conditions: read-out: PPB (converted).
Data set [16] concerns the target Cytochrome P450 3A4 (Homo sapiens, UniProt P08684). In words: Time dependent inhibition of human CYP3A4 preincubated for 30 mins in presence of NADPH. It counts as ADME. The method, boiled down: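 TDI IC50 is the inhibitor concentration giving 50% loss of CYP3A4 activity after a 30 min pre-incubation with NADPH. It is reported as clean where no IC50 could be measured.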

For data set [17], the system named is Plasma. In words: Unbound plasma concentration in NCR nude mouse xenografted with human PC3 cells at 50 to 100 mg/kg, po measured at 6 to 10 hrs. Details: route oral. To be noted: in vivo. The data set is classed as ADME, organism-based, PC-3.
Data set [18] deals with Plasma. The data set can be described thus: Plasma concentration in NCR nude mouse xenografted with human PC3 cells at 50 to 100 mg/kg, po measured at 6 to 10 hrs. The data set is classed as ADME, organism-based, PC-3. Details: route oral. To be noted: in vivo.
Data set [19] is filed under the species Mus musculus. To be noted: NCR, NCI-PC3, 50 to 100 mg/kg.
The species named for data set [20] is Mus musculus. To be noted: NCR, NCI-PC3, 50 to 100 mg/kg. This is another data set of the same source.
Data set [21] in a line: Antitumor activity against human MCF7-neo/Her2 xenografted in nude mouse at 37 mg/kg, qd measured after 14 days. The data set is classed as functional. To be noted: 336 h, read-out: TGI.

Converted amounts (≈) assume the structure as drawn. The source made the active and inactive calls. The calls are words filed in the database; no cut-off is given here.

Sequence of Cytochrome P450 3A4 (P08684 whole entry): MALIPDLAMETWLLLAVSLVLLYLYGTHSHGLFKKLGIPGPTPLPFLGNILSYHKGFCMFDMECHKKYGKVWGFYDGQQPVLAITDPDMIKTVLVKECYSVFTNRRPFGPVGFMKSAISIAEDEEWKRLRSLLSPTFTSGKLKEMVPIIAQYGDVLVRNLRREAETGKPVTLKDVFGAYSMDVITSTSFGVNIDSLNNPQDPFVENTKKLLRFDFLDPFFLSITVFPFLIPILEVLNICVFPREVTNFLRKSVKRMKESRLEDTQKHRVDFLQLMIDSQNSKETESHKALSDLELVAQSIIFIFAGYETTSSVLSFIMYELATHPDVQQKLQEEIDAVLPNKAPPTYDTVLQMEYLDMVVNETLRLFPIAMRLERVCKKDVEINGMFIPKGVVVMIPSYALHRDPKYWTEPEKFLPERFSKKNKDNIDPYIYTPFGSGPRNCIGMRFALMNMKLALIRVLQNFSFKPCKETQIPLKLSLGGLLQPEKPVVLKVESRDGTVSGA

On to `CCNC(=O)Nc1ccc(-c2nc3c(c(N4CCOC[C@@H]4C)n2)C[C@@H]2CC[C@H]3N2C)cc1`, for which the fraction unbound at 4 h, 5 µM in [1] was 0.14; in data set [2] it was 0.32. Also, in data set [3], the half-life was 1.3 h. Moreover, the bioavailability in data set [4] came out at 133%. Besides, the Vd in data set [5] stood at 1.5 L/kg. The same compound displayed a clearance in [6] of 24 mL/min/kg. Besides, in data set [7], the CL free came out at 165 mL/min/kg. For the same compound, the CLhep predicted is 50 mL/min/kg in [8], 22 mL/min/kg in [9] and 14 mL/min/kg in data set [10]. In addition, the Kinetic_solubility result in [11] is given as “soluble”. Moreover, the EC50 in [12] is 0.084 µM; in data set [13] it was 0.037 µM. Also, the IC50 in data set [14] is 0.0021 µM.
As to `CCNC(=O)Nc1ccc(-c2nc3c(c(N4CCOC[C@@H]4C)n2)C[C@H]2CC[C@@H]3N2C)cc1`, in data set [11], the Kinetic_solubility entry is “soluble”. Moreover, the EC50 is 0.489 µM in [12] and 0.123 µM in [13]. Further, the IC50 in data set [14] is 0.016 µM.
As for `CCNC(=O)Nc1ccc(-c2nc3c(c(N4CCOC[C@@H]4C)n2)[C@@H]2CC[C@H](C3)N2C)cc1`, the results for the fraction unbound at 4 h, 5 µM in data set [1], in data set [15] and in [2] were 0.54, 0.81 and 0.8, respectively. Besides, the half-life in data set [3] is 1.07 h. Besides, the bioavailability in data set [4] came to 82%. In data set [5], the Vd came to 2.6 L/kg. Moreover, in data set [6], the clearance worked out at 34 mL/min/kg. Further, in data set [7], the CL free worked out at 53 mL/min/kg. The CLhep predicted was 58 mL/min/kg in data set [8], 28 mL/min/kg in data set [9] and 15 mL/min/kg in data set [10]. Further, the solubility kinetic in [11] is above 75 µM. In addition, the EC50 in [12] stood at 0.158 µM; in data set [13], 0.152 µM. The IC50 in [14] worked out at 0.0067 µM.
Take `CCNC(=O)Nc1ccc(-c2nc3c(c(N4CCOC[C@@H]4C)n2)[C@H]2CC[C@@H](C3)N2C2COC2)cc1`: the solubility kinetic in data set [11] was above 75 µM. Besides, the IC50 is above 10 µM in data set [16] and 0.029 µM in data set [14]. Besides, the EC50 in [12] came out at 0.268 µM; in data set [13], 0.18 µM.
With `CCNC(=O)Nc1ccc(-c2nc3c(c(N4CCOC[C@@H]4C)n2)CN(C2COC2)CC3)cc1`, the solubility kinetic in [11] worked out at 40 µM (≈ 18.1 µg/mL). In addition, the IC50 in [16] is 2.5 µM. In addition, the EC50 in data set [12] was determined as 1.2 µM; in data set [13] it was 0.797 µM.
Turning to `CCNC(=O)Nc1ccc(-c2nc3c(c(N4CCOC[C@@H]4C)n2)[C@@H]2CC[C@H](C3)N2C2COC2)cc1`, the solubility kinetic in data set [11] was above 75 µM. Besides, the figures for the EC50 in data set [12] and in data set [13] were 0.971 µM and 0.579 µM, respectively. The IC50 in [14] turned out to be 0.045 µM.
Turning to `CCNC(=O)Nc1ccc(-c2nc3c(c(N4CCOC[C@@H]4C)n2)C[C@@H]2CC[C@H]3N2C(C)(C)C(=O)NC)cc1`, the Kinetic_solubility result in [11] is recorded as “soluble”. Further, the EC50 in data set [12] was found to be 0.017 µM; in data set [13], 0.013 µM. Besides, the IC50 in [14] is 0.0006 µM.
`CCNC(=O)Nc1ccc(-c2nc3c(c(N4CCOC[C@@H]4C)n2)[C@H]2CC[C@@H](C3)N2C)cc1`: the “Cp(f)” value in [17] is above 320 nM. In [18], this compound gave a concentration above 1000 nM. The fraction unbound at 4 h, 5 µM in data set [1] was 0.32; in data set [15], 0.62; in data set [2] it was 0.73. Besides, the half-life in data set [3] was 0.8 h. For the same compound, in data set [4], the bioavailability amounted to 114%. In addition, the Vd in [5] was 4.5 L/kg. Moreover, the clearance in data set [6] worked out at 67 mL/min/kg. In [7], the CL free worked out at 207 mL/min/kg. In addition, the CLhep predicted in data set [8] was 42 mL/min/kg; in data set [9] it was 18 mL/min/kg; in [10], 12 mL/min/kg. The solubility kinetic in data set [11] is above 75 µM. In addition, the figures for the EC50 in [12] and in [13] were 0.097 µM and 0.103 µM, respectively. Moreover, in [14], the IC50 stood at 0.0039 µM. Moreover, the inhibition entry in data set [19] and in [20] was “Active” each time.
Consider `CCNC(=O)Nc1ccc(-c2nc3c(c(N4CCOC[C@@H]4C)n2)[C@H]2CC[C@@H](C3)N2S(C)(=O)=O)cc1`, for which, in [11], the solubility kinetic was above 75 µM. Moreover, the IC50 in data set [16] was found to be 5 µM; in data set [14], 0.018 µM. The EC50 in data set [12] worked out at 0.806 µM; in data set [13], 0.26 µM.
For the compound `CCNC(=O)Nc1ccc(-c2nc3c(c(N4CCOC[C@@H]4C)n2)[C@H]2CC[C@@H](C3)N2CC)cc1`, the solubility kinetic in data set [11] is above 75 µM. Moreover, the values for the EC50 in data set [12] and in [13] were 0.184 µM and 0.145 µM, respectively. Besides, the IC50 in data set [14] came out at 0.0032 µM.
As for `CCNC(=O)Nc1ccc(-c2nc3c(c(N4CCOC[C@@H]4C)n2)CCN(C2COC2)C3)cc1` [RG-7603], the inhibition in vivo at 37 mg/kg in data set [21] amounted to 60%. In addition, the CL free in data set [7] was determined as 100 mL/min/kg. The results for the IC50 in [12] and in data set [13] were 0.567 µM and 0.27 µM, respectively.
`CCNC(=O)Nc1ccc(-c2nc3c(c(N4CCOC[C@@H]4C)n2)[C@H]2CC[C@@H](C3)N2C(C)=O)cc1`: the solubility kinetic in data set [11] is above 75 µM. The results for the IC50 in data set [16] and in [14] were 7.3 µM and 0.03 µM, respectively. Further, the concentration for a half-maximal effect (EC50) turned out to be 0.46 µM in data set [12] and 0.18 µM in [13].
With `CCNC(=O)Nc1ccc(-c2nc3c(c(N4CCOC[C@@H]4C)n2)C[C@@H]2CC[C@H]3N2C(=O)COC)cc1`, the fraction unbound at 4 h, 5 µM in [1] was 0.07; in [15] it was 0.27; in data set [2] it was 0.21. In [3], this compound had a half-life of 0.82 h. Further, the bioavailability in data set [4] is 47%. Also, the Vd in data set [5] was 0.66 L/kg. For the same compound, in [6], the clearance is 9.38 mL/min/kg. In data set [7], the CL free turned out to be 134 mL/min/kg. For the same compound, the results for the CLhep predicted in data set [8], in [9] and in [10] were 69 mL/min/kg, 31 mL/min/kg and 17 mL/min/kg, respectively. Moreover, in data set [11], the Kinetic_solubility result is “soluble”. The EC50 in [12] worked out at 0.036 µM; in data set [13], 0.047 µM. Besides, the IC50 in [14] was determined as 0.0022 µM.
For the compound `CCNC(=O)Nc1ccc(-c2nc3c(c(N4CCOC[C@@H]4C)n2)C[C@@H]2CC[C@H]3N2S(C)(=O)=O)cc1`, the figures for the fraction unbound at 4 h, 5 µM in data set [1], in [15] and in data set [2] were 0.05, 0.14 and 0.1, respectively. In addition, in data set [3], the half-life was 1.02 h. The bioavailability in data set [4] turned out to be 53%. Further, in [5], the Vd amounted to 1.59 L/kg. The compound also registered a clearance in [6] of 17.8 mL/min/kg. Besides, in [7], the CL free was 342 mL/min/kg. In addition, the CLhep predicted in data set [8] was 49 mL/min/kg; in [9], 26 mL/min/kg; in [10] it was 11 mL/min/kg. In data set [11], the Kinetic_solubility entry was “soluble”. Also, the IC50 in [16] turned out to be 5 µM; in [14] it was 0.0016 µM. The figures for the EC50 in [12] and in data set [13] were 0.047 µM and 0.025 µM, respectively.
For `CCNC(=O)Nc1ccc(-c2nc3c(c(N4CCOC[C@@H]4C)n2)C[C@@H]2CC[C@H]3N2C(C)=O)cc1`, the fraction unbound at 4 h, 5 µM is 0.02 in data set [1], 0.16 in [15] and 0.16 in [2]. Moreover, the half-life in data set [3] is 1.2 h. In addition, in data set [4], the bioavailability amounted to 40%. The Vd in data set [5] is 0.54 L/kg. In addition, the clearance in data set [6] was 4.62 mL/min/kg. This compound returned a CL free in data set [7] of 200 mL/min/kg. Further, the CLhep predicted in data set [8] is 42 mL/min/kg; in [9] it was 24 mL/min/kg; in data set [10] it was 15 mL/min/kg. Also, the Kinetic_solubility result in [11] is “soluble”. For the same compound, the EC50 in [12] worked out at 0.061 µM; in data set [13] it was 0.016 µM. Besides, the IC50 in data set [14] came to 0.002 µM.
